Laboratory results: article PMC4816258 (Clinical and Translational Gastroenterology, 2015)
Entries after “also recorded” stand apart in the source; their conditions may differ. Where no end group is shown, it is not given here.

Key:
[1] = tested on: EGFR in HT29 cells (siCL vs siEGFR); assay: siRNA knockdown of EGFR, confocal microscopy of peptide binding; assay type: cell-based, human; conditions: for intensity siCL vs siEGFR (in words): HT29, confocal; for binding/intensity in HT29 knockdown cells (siEGFR) / binding to control HT29 cells (siCL): confocal; for binding/intensity in HT29 knockdown cells (siEGFR): EGFR-targeting siRNA; for binding to control HT29 cells (siCL): nontargeting siRNA
Method in brief: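 HT29 cells, with penicillin–streptomycin omitted, transfected using DharmaFECT with EGFR-targeting or nontargeting pool siRNA. Cells incubated with Cy5.5-labeled test and control peptides, then fixed in 4% PFA or methanol. Stained with mouse anti-EGFR (1:1000) overnight at 4 °C, then AF488 goat anti-mouse (1:500) 1 h at RT. Mounted with DAPI; confocal imaging with 63× oil objective.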

HT29 cells [2] = assay: confocal fluorescence microscopy of peptide binding, HT29; assay type: cell-based, human; conditions: 5 μM peptide, 3 min at RT; HT29 high EGFR expression
Method in brief: (§1)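 HT29 cells kept in McCoy's medium; SW480 and SW620 cells in DMEM. All with 10% FBS and 1% penicillin–streptomycin at 37 °C, 5% CO2. ~10^3 cells grown on coverslips to ~80% confluence, washed in PBS and incubated with 5 μM Cy5.5-labeled test or control peptide for 3 min at RT. Cells washed, fixed in 4% PFA for 5 min and mounted with DAPI; confocal imaging with 63× oil objective. Intensities quantified from five cells in two independent images.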

SW480 cells = assay: confocal fluorescence microscopy of peptide binding, SW480; assay type: cell-based, human; conditions: 5 μM peptide, 3 min at RT; SW480 medium EGFR expression
Method in brief: as §1

SW620 cells = assay: confocal fluorescence microscopy of peptide binding, SW620; assay type: cell-based, human; conditions: 5 μM peptide, 3 min at RT; SW620 low EGFR expression
Method in brief: as §1

[3] = tested on: spontaneous colonic adenomas in CPC;Apc mice; assay: in vivo near-infrared fluorescence endoscopy of colon in CPC; set-up: species or system mouse; conditions: for T/B ratio (log2), flat lesions / T/B ratio (log2), polyps: mean±s.d., n=15; for target-to-background ratio, flat lesions / target-to-background ratio, polyps: 1.5 ml, 5 min incubation; for target-to-background ratio, flat lesions: flat lesions n=15, 5 mice; for target-to-background ratio, polyps: polyps n=15, 5 mice
Method in brief: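 CPC;Apc mice (Cdx2-Cre, floxed Apc allele), n=5, aged 7–10 months, under 2–4% isoflurane in oxygen by nose cone. Colon rinsed with water under white light. Cy5.5-labeled peptides (100 μM) delivered topically through the endoscope channel and left 5 min, then unbound peptide rinsed off. Imaging with small-animal NIR fluorescence endoscope; lesions excised for H&E. T/B ratios log-transformed; fold-change taken as anti-log of difference.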

[4] = fluorescence spectra of Cy5.5-labeled peptides; assay type: physicochemical; conditions: 10 μM in PBS, λex=671 nm
[5] = tested on: EGFR phosphorylation, Akt and Erk1/2 phosphorylation in HT29 cells; assay: effect of peptide on cell signaling, western blot; assay type: cell-based, human; conditions: 5 and 100 μM, 10, 20 and 120 min
Method in brief: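 HT29 cells held in serum-free medium for 16 h, then exposed to Cy5.5-labeled peptide at 5 or 100 μM for 10, 20 or 120 min. EGF at 100 ng/ml for the same times served as reference. Cells lysed in RIPA with protease inhibitors, followed by SDS gel electrophoresis, PVDF transfer and chemiluminescent immunoblotting. Probes: EGFR, phospho-EGFR, AKT, phospho-AKT (S473), ERK1/2, phospho-ERK1/2 and tubulin.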

human colonic dysplasia = assay: binding of peptide and antibody to human colonic specimens, confocal microscopy
Method in brief: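 Human colonic biopsies from routine colonoscopy, frozen in OCT, cut at 10 μm. Sections incubated with 5 μM Cy5.5-labeled peptide in PBS for 10 min at RT, then rabbit anti-EGFR (1:1000) overnight at 4 °C and AF488 goat anti-rabbit (1:500) 1 h at RT. Sections fixed in 4% PFA and mounted with DAPI; confocal imaging at 20×. Mean intensity taken from three 30×30 μm² boxes within surface epithelium per specimen. Histology reviewed by GI pathologist.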

HT29 cells [6] = assay: apparent association time constant, flow cytometry; assay type: binding, human; conditions: from k, 5 μM QRH*-Cy5.5, 4 °C
Method in brief: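 HT29 cells detached with PBS-based dissociation buffer; ~10^5 cells incubated with 5 μM Cy5.5-labeled test peptide at 4 °C for intervals from 0 to 20 min. Cells washed in cold PBS, fixed in 4% PFA and analysed by flow cytometry. Median fluorescence taken as a ratio to cells without peptide at each time point. Rate constant k fitted to y(t)=Imax[1−exp(−kt)]. Six independent experiments.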

[7] = tested on: dysplastic crypts in polyps; assay: binding to dysplastic crypts in mouse polyp specimens, immunofluorescence; conditions: optimal cutting temperature-embedded mouse specimens
Method in brief: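 Mouse polypoid dysplasia frozen in OCT and cut at 10 μm. Sections stained with goat anti-mouse anti-EGFR (1:1000) plus AF488-labeled secondary antibody, washed in PBS, fixed in 4% PFA for 10 min and mounted with DAPI. Confocal microscopy used; adjacent sections stained with H&E.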

[8] = tested on: human dysplastic colorectal polyps; conditions: FITC-labeled, confocal endomicroscopy; cited from earlier work
[9] = target: Epidermal growth factor receptor (EGFR) (human (endogenous in HT29, SW480, SW620), UniProt P00533 25-1210); assay: immunostaining of cells or tissue
[10] = NIR endoscopy, topical 100 μM, 5 min
[11] = anti-log of difference in log-transformed data

Molecule	intensity siCL vs siEGFR (in words) [1]	binding/intensity in HT29 knockdown cells (siEGFR) [1]	binding to control HT29 cells (siCL) [1]	fluorescence signal from flat lesions [3, 10]	fluorescence signal from polyp [3, 10]	T/B ratio (log2), flat lesions ([3]; topical 100 μM) [log2]	T/B ratio (log2), polyps ([3]; topical 100 μM) [log2]	peak emission [4] [nm]	EGFR phosphorylation / downstream signaling [5]	target-to-background ratio, flat lesions ([3]; topical 100 μM)	target-to-background ratio, polyps ([3]; topical 100 μM)	other results
PEHKRRQ [PEH*-Cy5.5]	nonsignificant decrease	minimal binding	minimal binding	Minimal signal	Minimal signal	0.36±0.47	0.62±0.77	710				binding to cell surface (HT29) (HT29 cells [2]): Minimal binding; binding to cell surface (SW480) (SW480 cells): Minimal binding; binding to cell surface (SW620) (SW620 cells): Minimal binding
QRHKPRE									No downstream signaling was observed; also recorded: lack of cytoplasmic signaling	2.7±0.7	4.0±1.7	mean fluorescence intensity, dysplasia compared with normal (human colonic dysplasia; 5 μM, 10 min at RT, dysplasia n=29, normal n=15): 19.4 fold
QRHKPRE [QRH*-Cy5.5]	significantly higher intensities for siCL-transfected HT29 cells	Reduced fluorescence intensity	bind strongly to the surface; also recorded: strong binding	Several flat lesions are seen on fluorescence; also recorded: presence of flat lesions	increased intensity from the polyp in a heterogeneous pattern	1.39±0.34	1.90±0.60	710	no evidence of either EGFR phosphorylation or downstream phosphorylation of Akt and Erk1/2	2.7±0.7	4.0±1.7	time scale for binding (HT29 cells [6]): 2.46 min; signal from normal colonic mucosa [3, 10]: minimal background; mean fold difference of T/B ratio QRH*-Cy5.5 vs PEH*-Cy5.5, flat lesions [3, 11]: 2.05; mean fold difference of T/B ratio QRH*-Cy5.5 vs PEH*-Cy5.5, polyps [3, 11]: 2.43; difference in results between QRH*-Cy5.5 and PEH*-Cy5.5 (target-to-background) ([3]; topical 100 μM, 5 min): significant; area under ROC curve (AUC) (human colonic dysplasia; dysplasia vs normal, n=29 and 15): 0.94; binding to dysplastic crypts in polyps [7]: increased fluorescence intensity
VRPMPLQ												detection of dysplastic colorectal polyps [8]: used to detect human dysplastic colorectal polyps in vivo with confocal endomicroscopy
QRHKPREGGGSK(Cy5.5)-NH2 [QRH*-Cy5.5]												fold change of fluorescence intensity, siCL- vs. siEGFR-transfected cells [9]: 3.2 fold
